Experimental data published in ChEMBL document CHEMBL3399930, “Rat hormone sensitive lipase inhibition by cyclipostins and their analogs” (Bioorg Med Chem, 2015).

Target: T1, Hormone-sensitive lipase (Rattus norvegicus, UniProt P15304)
T1 sequence (P15304 whole entry): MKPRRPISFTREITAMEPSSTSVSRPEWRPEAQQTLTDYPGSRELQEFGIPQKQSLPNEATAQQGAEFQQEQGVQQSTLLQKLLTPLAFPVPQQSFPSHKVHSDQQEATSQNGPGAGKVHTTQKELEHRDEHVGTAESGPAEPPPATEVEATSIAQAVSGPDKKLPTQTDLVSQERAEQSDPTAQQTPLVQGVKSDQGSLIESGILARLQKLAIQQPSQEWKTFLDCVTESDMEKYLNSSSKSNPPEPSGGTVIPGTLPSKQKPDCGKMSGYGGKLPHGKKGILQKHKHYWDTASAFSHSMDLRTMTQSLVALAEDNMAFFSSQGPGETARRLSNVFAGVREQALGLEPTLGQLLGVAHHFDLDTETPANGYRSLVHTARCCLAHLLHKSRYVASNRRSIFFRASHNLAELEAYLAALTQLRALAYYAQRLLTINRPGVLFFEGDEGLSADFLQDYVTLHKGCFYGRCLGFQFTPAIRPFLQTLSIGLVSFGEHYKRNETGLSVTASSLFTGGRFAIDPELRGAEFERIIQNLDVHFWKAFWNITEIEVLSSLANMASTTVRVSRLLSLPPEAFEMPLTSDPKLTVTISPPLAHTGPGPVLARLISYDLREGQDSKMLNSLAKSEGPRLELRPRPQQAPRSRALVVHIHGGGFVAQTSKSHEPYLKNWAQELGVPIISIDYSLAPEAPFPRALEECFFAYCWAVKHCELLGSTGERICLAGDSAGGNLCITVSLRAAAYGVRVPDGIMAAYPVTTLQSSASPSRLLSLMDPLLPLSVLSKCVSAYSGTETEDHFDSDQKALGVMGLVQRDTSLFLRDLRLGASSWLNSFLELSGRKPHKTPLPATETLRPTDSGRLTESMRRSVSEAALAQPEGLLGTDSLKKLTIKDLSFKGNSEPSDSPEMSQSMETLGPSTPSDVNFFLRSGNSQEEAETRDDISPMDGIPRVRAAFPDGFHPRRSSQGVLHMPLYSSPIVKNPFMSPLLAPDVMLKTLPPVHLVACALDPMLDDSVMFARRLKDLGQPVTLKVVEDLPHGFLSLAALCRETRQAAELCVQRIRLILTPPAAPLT
Test: Irreversible inhibition of rat hormone sensitive lipase assessed as relative residual activity by kinetic analysis
Summary of the method: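 Recombinant His-tagged rat HSL, no preincubation, added directly at 37°C to liposomes containing both [3H]triolein and inhibitor, at several inhibitor concentrations. Samples every 3–5 min over 30 min. Released oleic acid extracted and measured by scintillation. Residual activity versus inhibitor concentration and time fitted to an irreversible inactivation scheme (k-2 ≈ 0) to obtain binding and inactivation constants.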

Molecule `CCCCCCCCCCCCCCCCO[P@]1(=O)OC[C@@H]2COC(=O)C2=C(C)O1` (relative stereo) has a Ki of 0.04 µM.

Target: T1, Hormone-sensitive lipase
Test: Inhibition of rat hormone sensitive lipase assessed as oleic acid release from [3H]triolein by scintillation counting
Summary of the method: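 His-tagged rat HSL expressed in baculovirus-infected Sf9 cells, Ni-NTA purified. Enzyme (20–100 nM) preincubated 30 min on ice with inhibitor-containing PC/PI liposomes, no triolein. Substrate: liposomes of 200 μM PC/PI (3:1 w/w) with 500 μM triolein plus 3H-triolein. Buffer: 25 mM Tris, 150 mM NaCl, 0.2 mM EDTA, 1 mM β-mercaptoethanol, pH 7.4, with 0.2% BSA. Run at 37°C. Samples taken every 10 min (6–8 points), oleate extracted and counted. IC50 is the inhibitor level giving 50% activity, in triplicate.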

Going from `CCCCCCCCCCCC[C@H]1CC[P@@](=O)(OC)OC(C)=C1C(=O)OC` (relative stereo) to `CCCCCCCCCCCC[C@@H]1CC[P@@](=O)(OC)OC(C)=C1C(=O)OC` (relative stereo), the IC50 rises from 13.5 µM to 35 µM (2.6-fold).

`CCCCCCCCCCCCCCCO[P@]1(=O)CC[C@@H]2COC(=O)C2=C(C)O1` (racemic) and `CCCCCCCCCCCCCCCO[P@]1(=O)CC[C@H]2COC(=O)C2=C(C)O1` (racemic) are within 1.5-fold of each other in IC50: 0.45 µM for the first, 0.47 µM for the second.

Compared with `CCCCCCCCCCCCCCCCO[P@]1(=O)CC[C@@H]2COC(=O)C2=C(C)O1` (racemic), `CCCCCCCCCCCCCCCCO[P@]1(=O)CC[C@H]2COC(=O)C2=C(C)O1` (racemic) is 19-fold lower in IC50: 6.9 µM for the first, 0.36 µM for the second. The second is the more potent here.

First: CCCCCCCCCCCCCCCCCC[C@@H]1CC[P@@](=O)(OC)OC(C)=C1C(=O)OC (relative stereo)
Second: CCCCCCCCCCCCCCCCCC[C@H]1CC[P@@](=O)(OC)OC(C)=C1C(=O)OC (relative stereo)
The IC50 of the first is higher: > 100 µM for the first, 27 µM for the second. The second is the more potent here.

First: CCCCCCCCCCCCCCCO[P@]1(=O)OC[C@H]2COC(=O)C2=C(C)O1 (racemic)
Second: CCCCCCCCCCCCCCCO[P@]1(=O)OC[C@@H]2COC(=O)C2=C(C)O1 (racemic)
The IC50 of the first is 12-fold lower: 0.075 µM for the first, 0.9 µM for the second.

Going from `CCCCCCCCCCCCCCCCOP1(=O)OC(C)=C(C(=O)OC)CCC1(F)F` (stereo not given) to `CCCCCCCCCCCCCCCCOP1(=O)OCCC(C(=O)OC)=C(C)O1` (stereo not given), the IC50 falls from > 100 µM to 0.06 µM. The second is the more potent here.

Going from `CO[P@@]1(=O)CC[C@H]2COC(=O)C2=C(C)O1` (relative stereo) to `CO[P@]1(=O)OC[C@H]2COC(=O)C2=C(C)O1` (relative stereo) [CYCLOPHOSTIN], the IC50 rises from 100 µM to > 100 µM. The first is the more potent here.

First: CO[P@]1(=O)OC[C@@H]2COC(=O)C2=C(C)O1 (relative stereo)
Second: CCCCCCCCCCCCCCCCO[P@]1(=O)OC[C@H]2COC(=O)C2=C(C)O1 (relative stereo)
The IC50 of the first is higher: > 100 µM for the first, 0.42 µM for the second.

Compared with `CCCCCCCCCCCCCCCC[C@H]1CC[P@@](=O)(OC)OC(C)=C1C(=O)OC`, `CCCCCCCCCCCCCCCC[C@@H]1CC[P@@](=O)(OC)OC(C)=C1C(=O)OC` (relative stereo) is 6-fold higher in IC50: 10 µM for the first, 60 µM for the second. The first is the more potent here.

`CCCCCCCCCCCCCCCCO[P@]1(=O)OC[C@@H]2COC(=O)C2=C(C)O1` (relative stereo) gave an IC50 of 0.025 µM.
